Measurements: ChEMBL document CHEMBL4219025 (J Med Chem, 2018)
Active and inactive are the calls of the source. No cut-off for these calls is given here.

Legend:
[1] = target: T1, NAD-dependent protein deacetylase sirtuin-1 (Homo sapiens, UniProt Q96EB6); test: Inhibition of recombinant human GST-tagged Sirt1 (133 to 747 residues) using Z-(Ac)Lys-AMC as substrate measured after 4 hrs by high-throughput fluorescence based assay
T1 sequence (Q96EB6 whole entry): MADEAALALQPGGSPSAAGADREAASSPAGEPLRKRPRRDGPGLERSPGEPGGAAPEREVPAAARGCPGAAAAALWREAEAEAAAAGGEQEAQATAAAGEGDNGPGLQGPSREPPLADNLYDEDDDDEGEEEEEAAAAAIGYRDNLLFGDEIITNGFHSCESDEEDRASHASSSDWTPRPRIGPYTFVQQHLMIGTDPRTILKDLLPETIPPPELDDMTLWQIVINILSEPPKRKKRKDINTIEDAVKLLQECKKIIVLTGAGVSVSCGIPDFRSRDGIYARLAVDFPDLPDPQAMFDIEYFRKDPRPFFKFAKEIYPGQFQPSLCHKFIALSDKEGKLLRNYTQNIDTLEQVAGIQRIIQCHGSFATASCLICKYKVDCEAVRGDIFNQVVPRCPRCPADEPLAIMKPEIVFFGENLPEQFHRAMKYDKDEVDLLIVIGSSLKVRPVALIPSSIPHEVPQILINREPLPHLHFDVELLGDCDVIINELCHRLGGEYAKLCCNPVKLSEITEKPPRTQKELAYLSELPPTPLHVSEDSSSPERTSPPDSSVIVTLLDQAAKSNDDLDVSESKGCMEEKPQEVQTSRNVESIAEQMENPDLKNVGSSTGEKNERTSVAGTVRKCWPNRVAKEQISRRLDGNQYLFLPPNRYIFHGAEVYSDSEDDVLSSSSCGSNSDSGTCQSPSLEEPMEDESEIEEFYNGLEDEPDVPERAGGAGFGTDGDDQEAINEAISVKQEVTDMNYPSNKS

[2] = target: T2, NAD-dependent protein deacetylase sirtuin-2 (Homo sapiens, UniProt Q8IXJ6); test: Inhibition of recombinant human His10-tagged Sirt2 (56 to 356 residues) expressed in Escherichia coli BL21(DE3) using Z-(Ac)Lys-AMC as substrate measured after 4 hrs by high-throughput fluorescence based assay
T2 sequence (Q8IXJ6 whole entry): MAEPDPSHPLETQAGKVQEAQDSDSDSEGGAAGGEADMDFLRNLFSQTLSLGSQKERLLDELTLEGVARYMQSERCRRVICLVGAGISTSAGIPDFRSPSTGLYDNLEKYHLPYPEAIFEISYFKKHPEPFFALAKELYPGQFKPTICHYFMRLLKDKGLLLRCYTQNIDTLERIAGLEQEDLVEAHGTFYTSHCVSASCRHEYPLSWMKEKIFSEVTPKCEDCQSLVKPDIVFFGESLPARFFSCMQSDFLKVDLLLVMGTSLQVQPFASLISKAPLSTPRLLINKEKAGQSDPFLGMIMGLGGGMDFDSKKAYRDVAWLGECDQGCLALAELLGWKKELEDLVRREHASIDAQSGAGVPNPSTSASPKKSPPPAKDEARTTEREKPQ

[3] = target: T3, NAD-dependent protein deacetylase sirtuin-3, mitochondrial (Homo sapiens, UniProt Q9NTG7); test: Inhibition of recombinant human His10-tagged Sirt3 (118 to 395 residues) expressed in Escherichia coli BL21(DE3) using Z-(Ac)Lys-AMC as substrate measured after 4 hrs by high-throughput fluorescence based assay
T3 sequence (Q9NTG7 whole entry): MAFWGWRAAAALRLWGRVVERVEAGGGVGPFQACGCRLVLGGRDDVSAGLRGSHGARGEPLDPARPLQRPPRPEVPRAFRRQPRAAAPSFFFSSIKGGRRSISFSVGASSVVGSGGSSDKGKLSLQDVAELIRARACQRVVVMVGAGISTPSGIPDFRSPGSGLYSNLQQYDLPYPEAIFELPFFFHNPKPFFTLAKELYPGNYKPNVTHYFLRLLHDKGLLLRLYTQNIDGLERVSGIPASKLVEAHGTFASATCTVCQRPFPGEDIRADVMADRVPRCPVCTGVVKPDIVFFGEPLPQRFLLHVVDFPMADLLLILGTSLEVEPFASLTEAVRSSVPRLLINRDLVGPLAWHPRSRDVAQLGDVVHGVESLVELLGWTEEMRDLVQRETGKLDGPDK

[4] = target: Protein cereblon/NAD-dependent protein deacetylase sirtuin-1 (Homo sapiens) (UniProt Q96EB6+Q96SW2); test: Induction of cereblon-mediated Sirt1 degradation in human HeLa cells at 10 uM after 1 to 6 hrs by Western blot method; format: cell-based
Method in brief: (§1)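 HeLa cells in DMEM high glucose with 10% FCS, 37 °C, 5% CO2; 2x10^5 cells per 6-well (endogenous Sirt1/Sirt2) or 2x10^4 EGFP-Sirt2-HeLa per 24-well. Cycloheximide applied before compound (5 µg/ml 6-well, 3 µg/ml 24-well); 4 h default incubation, DMSO controls. Lysed in reducing sample buffer, 10% SDS-PAGE, PVDF, rabbit anti-Sirt2/Sirt1/GAPDH 1:5000, ECL; background-subtracted band intensities normalized to mean control.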

[5] = target: T4, Protein cereblon/NAD-dependent protein deacetylase sirtuin-2 (Homo sapiens) (UniProt Q8IXJ6+Q96SW2); test: Induction of cereblon-mediated Sirt2 degradation in human HeLa cells at 10 uM after 1 to 6 hrs by Western blot method; format: cell-based; method in brief: as §1
[6] = target: T4, Protein cereblon/NAD-dependent protein deacetylase sirtuin-2 (Homo sapiens); test: Induction of cereblon-mediated EGFP-fused Sirt2 (unknown origin) degradation expressed in human HeLa cells at 10 uM after 4 hrs in presence of 2-(4,6-dimethylpyrimidin-2-ylthio)-N-(5-(3-((1-(2-methoxyethyl)-1H-1,2,3-triazol-4-yl)methoxy)benzyl)thiazol-2-yl)acetamide and proteosome inhibitor MG132 by Western blot method; format: cell-based; method in brief: as §1
[7] = target: T4, Protein cereblon/NAD-dependent protein deacetylase sirtuin-2 (Homo sapiens); test: Induction of cereblon-mediated Sirt2 degradation in human HeLa cells at 10 uM after 2 hrs by Western blot method; format: cell-based; method in brief: as §1
[8] = target: T4, Protein cereblon/NAD-dependent protein deacetylase sirtuin-2 (Homo sapiens); test: Induction of cereblon-mediated EGFP-fused Sirt2 (unknown origin) degradation expressed in human HeLa cells at 10 uM after 4 hrs by Hoechst 33342 staining-based fluorescent microscopic method; format: cell-based
Method in brief: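 Live EGFP-Sirt2-expressing HeLa cells: 2x10^4 cells seeded on glass imaging dishes in complete medium overnight, treated with 10 μM compound for 4 h (DMSO controls), medium switched to phenol red-free DMEM, nuclei stained 0.5 µg/mL Hoechst 33342 for 5 min; confocal live imaging with 40× oil objective.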

[9] = target: T4, Protein cereblon/NAD-dependent protein deacetylase sirtuin-2 (Homo sapiens); test: Induction of cereblon-mediated EGFP-fused Sirt2 degradation in human HeLa cells assessed as increase in tubulin acetlyation at 10 uM after 4 hrs by DAPI dye-based immunofluorescent microscopic analysis; format: cell-based
[10] = target: T4, Protein cereblon/NAD-dependent protein deacetylase sirtuin-2 (Homo sapiens); test: Induction of cereblon-mediated Sirt2 degradation in human HeLa cells after 4 hrs by Western blot method; format: cell-based; method in brief: as §1
[11] = target: T4, Protein cereblon/NAD-dependent protein deacetylase sirtuin-2 (Homo sapiens); test: Induction of cereblon-mediated Sirt2 degradation in human HeLa cells at 0.05 to 5 uM after 4 hrs by Western blot method; format: cell-based; method in brief: as §1

T4 sequence (Q96SW2 whole entry, looked up, one chain of several, the tested form may be a part): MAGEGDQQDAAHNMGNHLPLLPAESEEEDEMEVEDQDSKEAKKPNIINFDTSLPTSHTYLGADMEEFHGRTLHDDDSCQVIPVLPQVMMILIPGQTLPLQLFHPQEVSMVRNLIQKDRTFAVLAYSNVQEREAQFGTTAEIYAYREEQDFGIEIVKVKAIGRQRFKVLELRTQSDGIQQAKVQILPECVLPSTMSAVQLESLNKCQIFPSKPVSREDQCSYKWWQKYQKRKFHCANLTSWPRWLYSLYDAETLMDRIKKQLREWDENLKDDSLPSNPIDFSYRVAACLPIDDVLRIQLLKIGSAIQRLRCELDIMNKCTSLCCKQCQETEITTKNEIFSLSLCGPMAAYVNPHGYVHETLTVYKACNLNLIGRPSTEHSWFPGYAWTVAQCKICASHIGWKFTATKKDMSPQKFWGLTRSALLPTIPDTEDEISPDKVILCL
Chain of Protein cereblon/NAD-dependent protein deacetylase sirtuin-1 (Homo sapiens) (Q96SW2 whole entry, looked up, one chain of several): as the sequence (Q96SW2 whole entry, looked up, one chain of several, the tested form may be a part) above

SMILES | IC50 [1] | IC50 [2] | IC50 [3] | also measured
Cc1cc(C)nc(SCC(=O)Nc2ncc(Cc3cccc(OCc4cn(CCCCNC(=O)COc5cccc6c5C(=O)N(C5CCC(=O)NC5=O)C6=O)nn4)c3)s2)n1 (stereo not given) | > 100 µM | 0.25 µM | > 100 µM | Activity [4]: inactive; Activity [5]: Active; Activity [6]: inactive; Activity [7]: Active; Activity [8]: Active; Activity [9]: Active; Activity [10]: Dose-dependent effect
Cc1cc(C)nc(SCC(=O)Nc2ncc(Cc3cccc4ccc(Cl)cc34)s2)n1 | > 100 µM |  |  | 
C#CCOc1cccc(Cc2cnc(NC(=O)CSc3nc(C)cc(C)n3)s2)c1 | > 100 µM | 2.4 µM |  | 
Cc1cc(C)nc(SCC(=O)Nc2ncc(Cc3cccc4ccccc34)s2)n1 | > 100 µM |  | > 100 µM | 
O=C1CCC(N2C(=O)c3ccccc3C2=O)C(=O)N1 (stereo not given) |  |  |  | Activity [11]: inactive
Cc1cc(C)nc(SCC(=O)Nc2ncc(Cc3cccc(OCc4cn(Cc5ccccc5)nn4)c3)s2)n1 | > 100 µM | 0.16 µM | > 100 µM | 
COCCn1cc(COc2cccc(Cc3cnc(NC(=O)CSc4nc(C)cc(C)n4)s3)c2)nn1 | 100 µM |  | > 100 µM | Activity [11]: inactive
Cc1cc(C)nc(SCC(=O)Nc2ncc(Cc3cccc(OCc4cn(CCOCCOCCOCCOCCOCCOCCOCCOCCOCCOCCOCCNC(=O)CCCCC5SCC6NC(=O)NC65)nn4)c3)s2)n1 (stereo not given) | > 100 µM | 0.31 µM | > 100 µM | 
